Measured values published in ChEMBL document CHEMBL4513216, “Probing the Open Global Health Chemical Diversity Library for Multistage-Active Starting Points for Next-Generation Antimalarials” (ACS Infect Dis, 2020).

Assay: Toxicity liver stage against HepG2, at 10uM
Format: cell-based
Parameters: test concentration 10 uM, cell line HepG2-A16-CD81EGFP
Settings: human, HepG2-A16-CD81EGFP cells; read-out: INHIBITION
In short: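 Uninfected HepG2-A16-CD81EGFP cells, 3 × 10^3 per well, 1536-well, plated on prespotted compound at 10 μM final, parasite-free screening media added to match infected plates; puromycin 10 μM positive, DMSO 0.5% negative; run in parallel with 48 h PbLuc assay at 37 °C, 5% CO2; viability by CellTiter-Glo luminescence, normalized to controls.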

Compound	cytotoxicity at 10 µM [%]
O=C(CNC(=O)c1ccccc1F)NCc1ccccn1	-0.575
O=C(NC[C@H]1OC[C@@H](NCc2ccc(F)cc2)[C@@H]1O)N1CCOCC1	1.17
COC(=O)[C@@H]1Cc2ncn(C)c2CN1S(=O)(=O)Cc1ccccc1	-0.861
COCc1cn(C[C@H]2C[C@@H]3CCN2C[C@@H]3C(=O)N2CCOCC2)nn1	4.45
Cn1nc(-c2ccccc2)cc1[C@H]1CN2CC[C@H]1C[C@@H]2CNS(C)(=O)=O	1.82
O=C(Nc1ccccc1)[C@H]1O[C@H](CCN2CCCCC2)CC[C@@H]1O	-1.36
Cc1nc(C)c(CC(=O)NCc2ccc(F)cc2)s1	8.05
COC1(CNS(=O)(=O)c2ccccc2Cl)CCSC1 (centres undefined)	-7.48
Cc1nc(N(C)C)nc(C)c1NC(=O)c1ccco1	1.14
CC(C)C(=O)N1CCC2(CC1)NC(=O)[C@H]1CN(C(=O)N(C)C)C[C@H]12	3.03
Cc1ccsc1C(=O)N1CCCc2c(c(=O)n(C)n2C)C1	6.95
CS(=O)(=O)N1CCCC12CCCN(S(=O)(=O)c1cccc(F)c1)C2 (centres undefined)	0.88
CCc1cccc(NC(=O)N2CCn3cnc(COC)c3C2)c1	5.35
CNC(=O)CN1CCOCC2(CCCN(Cc3ccoc3)C2)C1 (centres undefined)	6.65
O=C(NC1CCCC1)C1Cc2nc(-c3ccsc3)sc2N1CC1CC1 (centres undefined)	16.6
Cc1ccc(CN2C[C@@H](c3ccccc3)[C@@]3(CCNC3=O)C2)o1	-119
COc1ccccc1C1SCC(=O)Nc2c1c(=O)[nH]n2C1CCCCC1 (centres undefined)	-1.2
CC(C)n1[nH]c(=O)c2c1NC(=O)CC2c1ccc(S(C)(=O)=O)cc1 (centres undefined)	-2.28
Cn1nc(CNC(=O)C2CCCC2)cc1C1CC1	-0.265
Cc1cc(C(F)(F)F)nn1C(C)C(=O)Nc1ccncc1 (centres undefined)	3.1
COc1cccc(S(=O)(=O)N2CCOC(C)(C(N)=O)C2)c1 (centres undefined)	3.08
CCc1cc(O)n2nc(C3CCN(C(=O)c4ccccn4)CC3)cc2n1	2.29

Compound	cytotoxicity at 10 µM [%]
Cc1c[nH]nc1C1CN(Cc2cnn(-c3ccccc3C(=O)O)c2)C1	3.32
CO[C@@H]1CC[C@@H](N(C)C(=O)c2cn3cc(C)ccc3n2)[C@H]1O	0.91
O=C1CN(C(=O)C2CN(c3ccccc3)CCO2)CCN1 (centres undefined)	1.91
O=C1Nc2ccccc2CC12CCCN2Cc1cccnc1 (centres undefined)	7.27
CNC(=O)c1ccc(CN(C)C(=O)Nc2nnc(C(C)C)s2)cc1	-14
CNC(=O)CNC(=O)Nc1ccc(F)c(Br)c1	7.92
O=C(OCc1cccs1)c1cccc(C(=O)N2CCCC2)n1	-1.11
O=C1NCCCC1NC(=O)C1(c2cccc(Cl)c2)CCC1 (centres undefined)	-2.09
Cc1cc(NCCC(=O)NC(C)C)nc(-c2ccncc2)n1	-6.74
O=C(NCc1cnn(-c2ccc(F)cc2F)c1)C1CCCO1 (centres undefined)	8.69
CCCc1cc(NC2CCc3nc(C)nn3C2)n2ncnc2n1 (centres undefined)	-10.4
O=C(COc1ccc(-c2ccccc2)nc1)NCC1CC1	6.8
CCN(CC)C(=O)CCNC(=O)c1ccccc1N1CCOCC1	-0.768
O=C(c1nc(=O)[nH][nH]1)N1CCCCCC1	14.1
Cc1ccc(Cl)cc1S(=O)(=O)NCc1cnc(N(C)C)n1C	5.17
Cc1noc(C(C)NC(=O)[C@@H](C)NC(=O)OC(C)(C)C)n1 (some centres undefined)	5.81
CCN(C(=O)Nc1cc(C)on1)C(C)c1cccc(O)c1 (centres undefined)	2.52
CN1CCOC(CNCc2c(Cl)nc3ccccn23)C1 (centres undefined)	-0.0638
CCCN1CCC(C(=O)NCCN(CC)c2ccccc2C)CC1	15.7
CCc1nc(CN2CCN(C(=O)c3csc(C(C)C)n3)CC2)no1	11.3
Cc1n[nH]c(C2CN(Cc3csc(C4CCCC4)n3)CCO2)n1 (centres undefined)	12.9
CC(=O)NC(C)(C)c1noc(C2(C#N)CCCCC2)n1	7.57

Compound	cytotoxicity at 10 µM [%]
C=C(C)Cn1ccc2cc(OC)c(F)cc2c1=O	3.09
CSc1ccc(OC(C)C(=O)Nc2c(C)n[nH]c2C)cc1 (centres undefined)	6.8
Cc1cc(C2CCCN(C(=O)c3c(C)noc3C)C2)n[nH]1 (centres undefined)	-6.63
CNC(=O)[C@@H]1C[C@H]2CN(Cc3ccc(C)o3)C[C@H]2N1C(C)=O	-103
O=C(c1cocn1)N1CCC[C@]2(C[C@@H](OCC3CC3)CO2)C1	-76.4
O=C(c1ccsc1)N1CC[C@@H](N2CCOCC2)[C@@H]1Cc1ccccc1	-71.8
CCCN1CCC(N2CCN(c3cc(C)nc(C)c3)CC2)CC1	-11.2
CC(C)CN(Cc1cnn(C)c1)C(=O)C1COc2ccccc2C1 (centres undefined)	0.956
CCC[C@H]1CN(S(=O)(=O)c2ccccc2)C[C@@H]1N	1.35
N#Cc1ccc(N2CCC(c3nccn3Cc3cscn3)CC2)nc1	-7.01
CS(=O)(=O)N1CCC[C@H]1c1ncnn1-c1ccc2c(c1)OCO2	-12.8
CSc1cccc(CN2CCC(CCC(=O)NCCN(C)C)CC2)c1	-11.9
Cc1cc(C)nc(CN(C)C(=O)c2cccc(CCC(C)(C)O)c2)c1	-3.25
CCC1C=CCN1C(=O)c1cc(COc2ccccc2OC)[nH]n1 (centres undefined)	2.93
Cc1oc(-c2ccoc2)nc1CN1CCCCC1CCc1ccccc1 (centres undefined)	-1.48
COc1cccn(CC(=O)N2CCCC3(CCCO3)CC2)c1=O (centres undefined)	0.955
Cn1c(C(=O)N2CCc3[nH]cnc3C2C(=O)O)ccc1-c1ccccc1 (centres undefined)	-0.392
CC1CCN(S(=O)(=O)c2ccc(C(=O)N3CCSCC3)cc2)CC1	9.54
CN(CCCc1cnn(C)c1)C(=O)C1COc2ccccc2C1 (centres undefined)	-5.91
CCc1cc(NCCc2ccc(O)cc2)n2nccc2n1	-16.3
CNc1nc(C2CCCN2C(C)=O)nc2c1CCN(CC1CC1)C2 (centres undefined)	-0.361
COc1ccc(C)cc1CC(=O)NS(=O)(=O)c1ccc(C(N)=O)cc1	8

Compound	cytotoxicity at 10 µM [%]
CN(Cc1ccc(F)cc1)C(=O)Nc1cccnc1N1CCCC1	-4.26
Cn1cnc2c1CCN(Cc1csc(-c3ccc(F)cc3)n1)C2	-4.78
COc1ccnc(N2CCN(C(=O)COCC(F)(F)F)CC2)n1	-9.36
CC(C)CNC(=O)c1cccc(CN2CCc3c(ncn3C)C2)c1	-6.98
CN1CCN(c2cc(CNC(=O)c3ccsc3)ccn2)CC1	-7.27
Cc1cc2n(n1)CC(CNCc1ccc(N3CCOCC3)nc1)CN2 (centres undefined)	-15.3
Cc1cc(NC(=O)NCC(c2ccccc2)N2CCOCC2)n(C)n1 (centres undefined)	-11
CCOc1ccc(C#N)cc1NCC(=O)NC1(C#N)CCCC1	-30.8
CC(C)c1nc2c(n1C)CCN(CCCOc1ccc(C#N)cc1)C2	-12.8
Cc1ccc(NC2CCN(C(=O)c3ccc(C#N)cc3)CC2)nn1	-4.28
Cc1cc(NS(=O)(=O)c2ccc(C(=O)O)cc2F)ccc1F	-1.96
CC(C)c1nc2n(n1)CC(NCc1nnc(C3CC3)o1)CC2 (centres undefined)	-11.6
CCCC(=O)N1CCN(CC(O)COCC)CC1 (centres undefined)	-20.6
COc1cc(C)ccc1OCC(=O)NS(=O)(=O)c1ccc(Br)s1	-7.72
CC(=O)N(Cc1ncc(C)o1)C1CCN(Cc2sc(C)nc2C)C1 (centres undefined)	-19.8
CCc1nc(C2CCCN(C(=O)CC3CCOCC3)C2)no1 (centres undefined)	-15.3
CCc1nc(CN2CCCN(CC(=O)Nc3cccnc3)CC2)no1	-17.4
COc1ccc(C(O)CNc2c(C#N)c(=O)n(C)c(=O)n2C)cc1 (centres undefined)	-7.34
COc1ccc(C(C)NC(=O)NCCCn2cncn2)cc1F (centres undefined)	2.12
COc1ccc(CN(C)Cc2nc3c(cnn3C)c(=O)[nH]2)cc1OC	0.457
CC(C)(C)OC(=O)N1CCN(C(=O)c2sccc2C2CC2)CC1	2.38
CCN(CCNC(=O)c1ccccc1Br)C1CC1	3.32

Compound	cytotoxicity at 10 µM [%]
O=C(c1ccccn1)N1CCC2(CC1)COC(COCC1CCCC1)C2 (centres undefined)	-1.18
Cn1cc(C(=O)NCc2cn3c(n2)CN(CC2CCCC2)CC3)cn1	7.17
CN(Cc1cccnc1)[C@@H]1CN(C(=O)c2ccoc2)[C@@H]2CCCO[C@H]12	-1.81
CCOCC1CN(Cc2cccnc2OC)Cc2cnn(C)c21 (centres undefined)	-1.6
O=C1CC(c2ccccc2)C2(CCN(Cc3nccs3)CC2)N1 (centres undefined)	4.67
Cc1ccc(CN2CCC[C@@H]3CN(C(=O)c4ccco4)C[C@@H]32)s1	-1.05
Cc1cc(C(=O)N2CC[C@@H](N(C)C)[C@@H]2Cc2ccccc2)no1	-0.567
Cc1ccc(CN2CCC3(CC2)CN(c2cnn(C)c2)C(=O)CO3)o1	2.96
COc1ccc(CN2C[C@@H]3CN(Cc4ccncc4)C[C@@H]3C2=O)cc1	-3.86
CCCS(=O)(=O)N1C[C@@H]2CN(Cc3cccs3)CCO[C@@H]2C1	-145
Cn1cccc1C(=O)N1CCC2(CCCN2c2ncccn2)CC1	6.07
O=C(c1cccnc1)N1CCOC2(COCCN(c3cncnc3)C2)C1 (centres undefined)	4.53
O=C(c1ccncc1F)N1CCc2ncnc(C3CC3)c2CC1	-78.4
CCc1ncnc2c1CCN(Cc1nccs1)CC2	6.56
CN(C)c1ncc(-c2cc(C(=O)NCCC#N)n(CC3CC3)c2)cn1	1.29
CN1C(=O)CCCC12CCCN(Cc1cccs1)C2 (centres undefined)	-0.302
Cc1ccsc1CNC1CCCc2c1cnn2C (centres undefined)	2.27
O=C1N(CC2CC2)CCC12CCN(c1ncccn1)CC2	3.77
O=C(c1n[nH]c2c1CN(C1CCOCC1)CC2)N1CCCC1	-2.39
CN(C)[C@@H]1CN(Cc2ccco2)C[C@@H]2CCCO[C@@H]21	2.75
Cc1ccc(N2CC[C@@H]3CN(Cc4cccc(C)n4)C[C@@H]3C2)nn1	6.34
